Assay outcomes deposited in PubChem by several laboratories.
A selection: hits, their analogues and other compounds. The true share with any hit is near 3.1%.
core dimer inh = HCV core protein dimerization inhibition. TR-FRET GST/Flag-core106 dimerization, 1536-well. inhibition, % at 5 µM. 300,000 compounds, 0.33% hits;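 active = inhibition above the mean of all tested compounds plus 3 SD, set per screening campaign, cut at about 45% in these data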
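Material: Tagged HCV core106 pair (GST and Flag) | Amount: GST-core106 13.5 nM, Flag-core106 17 nM | Medium: KF-containing HEPES buffer, pH 7.45, DTT, CHAPS, BSA | Reagent: Eu donor and XL665 acceptor anti-tag antibodies | Schedule: 4 h at 22.5 °C | Technique: Time-resolved FRET, ex 340 nm, em 617 and 671 nm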
Myeloid diff 2 = compounds promoting myeloid differentiation | ER-HoxA9 myeloid progenitors, lysozyme-GFP differentiation, flow cytometry | calls only at 10 µM | 360,000 compounds, 1% hits;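 active = normalized GFP-positive differentiation at or above the plate's own cutoff, the solvent-only control mean plus 3 SD; inconclusive = no clear call, values can overlap the other calls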;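 also: cells exposed to compound for four days before flow analysis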
NadD inh = inhibitors of Staphylococcus aureus NadD; purified NadD enzyme, colorimetric absorbance read-out; inhibition, % at 20 µM; 360,000 compounds, 0.78% hits; in the data active = inhibition above about 26%
Fh CTSL1 inh = counter-screen for PFM18AAP inhibitors: inhibitors of F. hepatica cathepsin L1 | recombinant F. hepatica cathepsin L1, Z-Leu-Arg-MCA fluorescence | AID 1906 | inhibition, % at 5.96 µM | 300,000 compounds, 0.49% hits;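 active = inhibition above the mean of all tested compounds plus 3 SD, set per screening campaign, cut at about 17% in these data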;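 also: 0% = plate median of test compound wells and 100% = 1 µM Z-Phe-Ala-diazomethylketone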
PP1 counter = counter-screen for PP5 inhibitors: inhibitors of human PP1-alpha | purified PP1alpha, OMFP fluorescence | P62136 | inhibition, % at 6.7 µM | 320,000 compounds, 0.9% hits;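 active = inhibition above the mean inhibition of all tested compounds plus 3 SD, computed separately for each screening campaign, cut at about 15% in these data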
Target sequence (P62136 whole entry, looked up): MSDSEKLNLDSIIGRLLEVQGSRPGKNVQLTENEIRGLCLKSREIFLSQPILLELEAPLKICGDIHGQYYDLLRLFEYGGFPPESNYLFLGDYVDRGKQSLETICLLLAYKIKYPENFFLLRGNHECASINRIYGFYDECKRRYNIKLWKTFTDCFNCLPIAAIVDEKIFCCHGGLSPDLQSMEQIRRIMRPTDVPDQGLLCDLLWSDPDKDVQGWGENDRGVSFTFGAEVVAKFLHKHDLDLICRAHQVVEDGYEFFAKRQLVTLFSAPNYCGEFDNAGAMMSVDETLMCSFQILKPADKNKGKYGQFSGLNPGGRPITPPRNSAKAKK
PP5 inh = blocks human protein phosphatase 5 activity | P53041 | purified PP5c, OMFP substrate fluorescence | inhibition, % at 6.7 µM | 320,000 compounds, 0.18% hits;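 active = inhibition above the campaign's mean inhibition across all tested compounds plus 3 SD, cut at about 9.5% in these data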;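 also: 0% = DMSO only and 100% = 100 µM cantharidin control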
PP5 inh confirm = confirmation of human PP5 phosphatase inhibitors | 460 compounds, 22% hits | Purified PP5, fluorogenic phosphatase substrate, fluorescence | inhibition, % at 6.7 µM | shares compounds with PP5 inh | AID 2331; in the data active = inhibition above about 9.5%
PP1 counter 3x = counter-screen for PP5 inhibitors: human PP1 phosphatase inhibition; PP1 enzyme, fluorescent phosphatase substrate; AID 2355; shares compounds with PP5 inh; inhibition, % at 6.7 µM; 460 compounds, 4% hits; in the data active = inhibition above about 16%
PP1 confirm = confirmation of human PP1 phosphatase inhibitors. shares compounds with PP1 counter. purified PP1alpha, OMFP substrate fluorescence. inhibition, % at 6.7 µM. 1,900 compounds, 52% hits;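 active = mean PP1 inhibition above a set limit taken from the earlier primary screen, cut at about 15% in these data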
PP5 counter = inhibits human PP5 phosphatase in PP1 counter-screen | shares compounds with PP1 counter | purified PP5c, OMFP fluorescence | 1,900 compounds, 4% hits | inhibition, % at 6.7 µM;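 active = mean PP5 inhibition over triplicate wells above about 9.5% taken from the earlier PP1 screen, limit read from the data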
An asterisk follows results filed as active; i = inactive; u = inconclusive; x = no result shown; + = active, no number.

SMILES	core dimer inh	Myeloid diff 2	NadD inh	Fh CTSL1 inh	PP1 counter	PP5 inh	others
Cc1ccccc1N1C(=O)NC(=O)/C(=C\c2ccc3c(c2)CCCN3Cc2ccccc2)C1=O	15.0	i	39.5*	7.2	3.3	1.2
CCCc1cc(=O)oc2cc(OCC(=O)N3CCC(C(=O)O)(c4ccccc4)CC3)ccc12	1.8	i	0.4	1.0	-0.2	-0.5
Cc1ccc(/C=C2\C(=O)NC(=S)N(c3ccc(F)cc3)C2=O)s1	-1.4	i	32.0*	-1.5	4.6	0.7
C[C@@H]1O[C@@H](O[C@@H]2C=C3CCC4C(CC[C@]5(C)[C@@H](c6ccc(=O)oc6)CC[C@]45O)[C@@]3(C)CC2)[C@H](O)[C@H](O)[C@H]1O (stereo partly specified)	-2.6	i	-0.7	25.4*	-4.2	3.3
CN1[C@H]2CC[C@@H]1C(C(=O)N1CCOCC1)=C(O)C2	x	i	-2.9	x	0.2	1.7
C[C@]12C=CC(=O)C=C1CC[C@@H]1C2CC[C@]2(C)OC(=O)CCC12 (stereo partly specified)	0.7	i	-7.6	1.9	-1.9	-0.8
CC1(CCO)C(=O)NC(=S)NC1=O	x	i	1.9	x	x	x
CCSC(=O)N1CCCCCC1	x	i	1.4	x	-2.0	1.0
COc1ccc(/C=C2/C(=O)N(Cc3ccco3)C(=O)N(C(C)C)C2=O)cc1	-0.1	i	33.5*	-2.7	2.2	0.4
CCc1cc(=O)oc2cc(OCC(=O)N3C[C@H]4C[C@@H](C3)c3cccc(=O)n3C4)ccc12	3.0	i	2.3	3.2	6.5	-1.0
Cc1cc(O)c2c(c1)C(=O)C13C(=C2O)C(=O)[C@H]2[C@@H](O)[C@@H]1[C@H]1[C@H](O)[C@@H]3C(=O)C3=C(O)c4c(O)cc(C)cc4C(=O)C312 (stereo partly specified)	-8.9	i	4.5	6.2	39.9*	3.0	PP1 confirm=33.5*;PP5 counter=-2.4
O=C(N/N=C/c1c(O)n(Cc2ccc(F)cc2)c(=O)[nH]c1=O)c1ccccc1O	1.9	i	5.9	1.4	20.6*	4.2	PP1 confirm=9.9;PP5 counter=-1.9
CCCOP(=O)(OCCC)C(NC(=O)c1cc(OC)c(OC)c(OC)c1)c1ccccc1 (stereo unspecified)	-3.3	i	-0.7	16.7*	-1.3	-0.5
CN1C[C@H](CO)C=C2c3cccc4[nH]cc(c34)C[C@H]21	-11.7	i	16.0	-1.8	31.6*	3.5	PP1 confirm=-3.0;PP5 counter=1.5
Cc1nccc2c1[nH]c1ccc(Br)cc12	3.4	i	-5.4	-2.4	20.9*	0.4	PP1 confirm=-0.9;PP5 counter=-1.2
CCOP(=O)(OCC)C(NC(=O)c1ccccc1)C(Cl)(Cl)Cl (stereo unspecified)	0.7	i	-6.6	-4.5	-2.6	-0.1
O=P1(NCCCl)OCCCN1CCCl (stereo unspecified)	-1.6	i	1.9	-4.3	-2.3	-0.1
COc1ccc(OC(=O)N(C)C[C@H]2OCc3cnnn3CCCC(=O)N([C@@H](C)CO)C[C@H]2C)cc1	x	i	1.3	x	x	x
CCOC(=O)c1ccc2[nH]c(-c3ccc(S(=O)(=O)F)cc3)cc(=O)c2c1	6.4	+	3.6	-1.6	0.9	1.8
COc1cccc(-n2c(O)c(C=NCCN3CCNCC3)c(=O)[nH]c2=S)c1	-0.1	i	-7.2	-2.4	3.5	1.6
CN1CCN(c2nc3c(c(=O)[nH]2)CCC3)CC1	-2.1	i	-4.5	0.1	-0.9	2.7
CCCCn1c(NC(=O)c2ccco2)c(C(=O)OCC)c2nc3ccccc3nc21	-2.8	i	15.4	-7.4	5.2	9.6*	PP5 inh confirm=36.6*;PP1 counter 3x=8.3
CC(C)N1C(=O)/C(=C/C=C/c2ccco2)C(=O)N(Cc2ccco2)C1=O	62.8*	i	17.5	-1.5	7.0	1.5
O=C1CN(O)C(c2ccccc2)=c2cc(Cl)ccc2=N1	0.5	i	0.9	0.1	-2.4	3.9
CCOC(=O)[C@]12Cc3ccccc3[C@H]1N(Cc1ccccc1)C(=O)c1ccccc12	x	i	-4.8	x	x	x
SMILES	core dimer inh	Myeloid diff 2	NadD inh	Fh CTSL1 inh	PP1 counter	PP5 inh	others
CC(C)[C@H]1C(=O)N2CCC[C@H]2[C@]2(O)O[C@](NC(=O)[C@@H]3C=C4c5cccc6[nH]cc(c56)C[C@H]4N(C)C3)(C(C)C)C(=O)N12	14.1	+	1.2	36.2*	0.7	4.7
COC1=CC(=O)OC(CCc2ccc3c(c2)OCO3)C1 (stereo unspecified)	x	i	6.1	x	x	x
Clc1ccc(COC(Cn2ccnc2)c2ccc(Cl)cc2Cl)c(Cl)c1 (stereo unspecified)	13.8	i	19.0	7.2	22.8*	2.0	PP1 confirm=27.2*;PP5 counter=2.2
CCc1ccc(NC(=O)CCNC(=O)N2C[C@H]3C[C@@H](C2)c2cccc(=O)n2C3)cc1	-5.9	i	1.4	-2.1	-4.5	4.2
CC(C)C[C@H]1C(=O)N2CCCC2[C@]2(O)O[C@](NC(=O)[C@@H]3C=C4c5cccc6[nH]cc(c56)CC4N(C)C3)(C(C)C)C(=O)N12 (stereo partly specified)	41.0	i	13.8	30.7*	11.4	1.9
CC1CCCN(c2ccc(C(=O)N3CCC4(CC3)OCCO4)cc2[N+](=O)[O-])C1 (stereo unspecified)	-1.1	i	2.0	1.8	-1.1	2.5
CCCCCn1c(=O)c(C(=O)Nc2ncccc2C)c(O)c2ccccc21	13.2	u	19.1	3.1	25.4*	2.0	PP1 confirm=21.7*;PP5 counter=-2.6
COc1ccc(Cn2c(N)c(C(=O)NCc3ccco3)c3nc4ccccc4nc32)cc1	34.9	+	30.0	0.0	6.4	11.1*	PP5 inh confirm=11.3*;PP1 counter 3x=3.7
CCOc1ccccc1-n1c(O)c(C=Nc2ccc(N(CC)CC)cc2)c(=O)[nH]c1=O	0.1	i	13.6	2.3	-3.1	12.1*	PP5 inh confirm=0.2;PP1 counter 3x=-0.2
CC(C)NC1C2CCC(CC2)C1(O)c1ccc(Cl)c(Cl)c1 (stereo unspecified)	x	i	-10.3	x	x	x
CC(C)[C@@]1(NC(=O)[C@@H]2C[C@@H]3c4cccc5[nH]cc(c45)C[C@H]3N(C)C2)O[C@@]2(O)[C@@H]3CCCN3C(=O)[C@H](Cc3ccccc3)N2C1=O	-6.1	u	-0.4	0.6	0.6	1.5
COC(=O)C1=C(c2ccc(OC)c(OC)c2)C[C@@H]2CC[C@H]1N2C(=O)NCC1CC1	x	i	0.9	x	-4.2	-1.4
